Assay results published in PMC6272098 (Cancer Science, 2018).

What was measured:
[1] = 21-day oral dosage in mice ref 22; cited from earlier work
[2] = tested on: TCF/LEF reporter activity; test: TCF/LEF luciferase reporter assay, COLO-320DM; assay type: cell-based, human; conditions: 30 h
In short: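 Cells were transfected with TCF reporter vectors (including pTcf7wt-luc), then exposed to test compound for 30 h and luciferase activity was read. Comparison was by Tukey-Kramer test against pTcf7wt-luc-transfected DMSO-treated cells.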

[3] = tested on: TCF/LEF reporter activity; test: TCF/LEF luciferase reporter assay, L-Wnt3A-stimulated HEK293T; assay type: cell-based; conditions: 30 h
In short: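 HEK293T cells were transfected with TCF luciferase reporters. Conditioned medium from L or L‐Wnt3A cells, prepared per the ATCC protocol, was added together with test compound, and luciferase was read after 30 h. Comparison was by Tukey-Kramer test against pTcf7wt-luc-transfected DMSO controls.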

[4] = tested on: non-phosphorylated (active) β-catenin; test: Immunofluorescence staining of active β-catenin in COLO-320DM cells; assay type: cell-based, human; conditions: 1 μmol/L, 16 h, DMSO 100%
In short: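 Cells were exposed to 1 μmol/L test compound for 16 h, then immunostained with anti-non-phosphorylated β-catenin antibody (D13A1, 1:500) and counterstained with DAPI. Fluorescence images were quantified, and intensity was expressed relative to DMSO-treated cells (100%).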

[5] = tested on: COLO-320DM cells; test: BrdU assay; assay type: cell-based, human; conditions: 48 h
In short: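 Cells were grown in RPMI-1640 with 10% heat-inactivated FBS and exposed to test compound for 48 h before BrdU incorporation was measured. Tukey-Kramer comparison was against DMSO-treated cells. Experiments were repeated at least twice; representative results are shown with standard deviation.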

[6] = tested on: tankyrase, Axin1/2, β-catenin; test: Western blot analysis of pharmacodynamic biomarkers in COLO-320DM cells; assay type: cell-based, human; conditions: 16 h
In short: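 Cells cultured in RPMI-1640 with 10% heat-inactivated FBS were treated for 16 h. Whole cell lysates were then analysed by western blot.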

[7] = tested on: RKO cells; test: BrdU assay; assay type: cell-based, human; conditions: 48 h
In short: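 Cells were kept in DMEM with 10% FBS, treated for 48 h, then assayed for BrdU incorporation. DNA synthesis was compared with DMSO-treated (basal) cells by Tukey-Kramer test. Experiments were repeated at least twice; representative data are shown with standard deviation.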

TCF/LEF luciferase activity [3] | SMILES | Body weight and small intestine histology in mice [1] | TCF/LEF reporter activity [2] | Immunofluorescence intensity of active β-catenin [4] [%] | DNA synthesis (BrdU) ([5]; 10 μmol/L) | DNA synthesis (BrdU) ([5]; concentrations up to 3 μmol/L) | Tankyrase, Axin1/2 and β-catenin protein levels (western blot) [6] | DNA synthesis (BrdU) [7] | DNA synthesis (BrdU) relative to basal level ([7]; 10 μmol/L)
– | COc1ccc(C2(CNC(=O)c3ccc(NC(=O)c4ccco4)cc3)CCOCC2)cc1 [JW55] | no body weight alterations or histological changes in the small intestine | – | – | – | – | – | – | –
only marginally inhibited | O=C(c1cc(Cc2n[nH]c(=O)c3ccccc23)ccc1F)N1CCN(C(=O)C2CC2)CC1 [olaparib] | – | no effect | 106 | marginally inhibited | no effects | did not affect | resistant | half
